From PubChem BioAssay
Most compounds without a hit are left out; they make up all but 4.5% or so of the library.
RGS4 inh = inhibitors of human RGS4 | B-score at 10 µM | P49798 | AID 463165 | HEK293 M3R/RGS4 inducible, Fluo-4 calcium flux; active compounds read high; triggered by carbachol at its EC20 | 310,000 compounds, 0.45% hits;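 active means B-score, a plate-corrected calcium signal, over three deviations above library mean, with baseline fluorescence within five deviations of library mean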;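 further: RGS4 expression induced by doxycycline in cells with stable M3 receptor; B-score is computed from the integrated fluorescence ratio over baseline after carbachol; higher B-score means a larger calcium signal and so more RGS4 inhibition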
Target sequence (P49798 whole entry, looked up): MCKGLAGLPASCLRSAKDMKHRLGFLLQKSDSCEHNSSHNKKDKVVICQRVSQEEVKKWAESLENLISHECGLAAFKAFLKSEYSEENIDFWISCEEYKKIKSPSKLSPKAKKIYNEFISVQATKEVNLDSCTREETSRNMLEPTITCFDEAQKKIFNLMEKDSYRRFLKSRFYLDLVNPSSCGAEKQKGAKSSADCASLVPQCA
MrgX1 allo act = allosterically activates human MrgX1 receptor signaling | Q96LB2 | B-score at 10 µM | MrgX1-HEK293, Fluo-4 calcium flux, FDSS; active compounds read high | 310,000 compounds, 0.63% hits | AID 588675;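 active means plate-corrected calcium response at least 3 library SD above typical, normal starting fluorescence, not activating the receptor alone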;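 further: compound read alongside a low EC10 to EC30 dose of BAM8-22 agonist; peak minus trough fluorescence over baseline measured at the second addition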
MrgX1 antag = human MrgX1 receptor antagonism, primary screen; B-score at 10 µM; AID 588676; MRGX1-HEK293 calcium flux, Fluo-4, BAM8-22 antagonism; active compounds read low; 310,000 compounds, 1.3% hits; Q96LB2;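 active means calcium-response B-score plate-corrected more than 3 library SD below zero, starting fluorescence within 5 deviations, no agonist response on first addition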;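 further: peak minus trough fluorescence over baseline after final BAM8-22 challenge near maximal dose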
PHOSPHO1 block = blocks human PHOSPHO1 phosphatase activity; Q8TCT1; recombinant PHOSPHO1, absorbance phosphatase assay; inhibition, % at 13.3 µM; 290,000 compounds, 1.1% hits; in the data active means inhibition above about 60%
Target sequence (Q8TCT1 whole entry, looked up): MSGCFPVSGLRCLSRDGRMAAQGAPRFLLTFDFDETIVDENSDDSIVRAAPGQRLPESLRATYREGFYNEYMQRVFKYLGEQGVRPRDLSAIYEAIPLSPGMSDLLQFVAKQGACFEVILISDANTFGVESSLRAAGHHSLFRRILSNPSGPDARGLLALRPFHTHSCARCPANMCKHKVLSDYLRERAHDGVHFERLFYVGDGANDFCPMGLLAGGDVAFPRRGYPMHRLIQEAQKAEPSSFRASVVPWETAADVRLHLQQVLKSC
MrgX1 agonist = agonists of human MrgX1 receptor. MrgX1-HEK293 cells, Fluo-4 calcium fluorescence, agonist mode; active compounds read high. AID 588627. 310,000 compounds, 0.44% hits. Q96LB2. B-score at 10 µM;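 active means calcium response B-score plate-corrected fluorescence ratio at least 3 library SD, with starting fluorescence B-score inside 5 SD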
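Material: HEK293 cells stably expressing human MrgX1 receptor | Quantity: 15,000 cells per well | Times: Cells plated overnight, dye loaded 0.5 h 37 °C, 0.5 h room temperature | Measured by: Kinetic Fluo-4 NW fluorescence of intracellular calcium | Control set: Positive and negative controls per plate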
RGS4 pot = potentiators or activators of RGS4; AID 463111; 310,000 compounds, 0.92% hits; B-score at 10 µM; HEK293 M3R/inducible RGS4, carbachol calcium flux Fluo4; active compounds read low;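 active means B-score of the integrated calcium signal more than 4 SD below the library mean, with starting fluorescence not abnormally high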;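 further: negative B-score means reduced calcium response which marks RGS4 activation or potentiation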
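Reagent: ECmax carbachol challenge; Test system: M3R-expressing HEK293 line, RGS4 induced by doxycycline; Schedule: overnight RGS4 induction, 30 min dye load 37 °C, 20 min compound RT; Detection: calcium dye Fluo4 fluorescence; Read-out: Agonist-evoked peak-minus-minimum fluorescence over baseline, integrated ratio, B score.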
* marks the source's active call; other numbers are inactive results; i = inactive; . = no result given.

SMILES	RGS4 inh	MrgX1 allo act	MrgX1 antag	PHOSPHO1 block	MrgX1 agonist	RGS4 pot
CCOC(=O)C1CCCN(C(=O)c2cc(S(=O)(=O)N3CCCCC3)c[nH]2)C1 (stereo not drawn)	i	i	i	15	i	i
Cc1ccc(C(=O)Nc2ccccc2N2CCCCC2)o1	i	i	i	-5	i	i
OC(CNc1nc(-c2cccnc2)nc2ccccc12)c1ccccc1 (stereo not drawn)	i	i	i	31	i	i
O=[N+]([O-])c1ccc(-n2nncc2-c2ccccc2)cc1	i	i	i	.	i	i
COc1ccc(S(=O)(=O)NCC(c2ccc3c(c2)OCO3)N2CCOCC2)cc1 (stereo not drawn)	i	i	i	.	i	i
O=C(Nc1cccc(F)c1)C1CCCN(c2cnccn2)C1 (stereo not drawn)	i	i	i	26	i	i
COc1ccc(NC(=O)CN(C)C(=O)c2cc(-c3ccc(Cl)cc3)nc3ccccc23)cc1	i	i	i	.	i	-8*
COc1ccc(OC)c(C2=Nn3c(nnc3C3CCCCC3)SC2)c1	i	i	i	-2	i	i
CCCCN(C)C1=Nc2cccc3cccc1c23	i	i	i	63*	i	i
COc1ccc(OC)c(-c2nc(C(=O)NCC3CCCO3)cc3c2[nH]c2ccccc23)c1 (stereo not drawn)	i	i	i	14	i	i
Nc1nc(-c2cccs2)c(-c2cccs2)s1	i	i	i	27	i	i
Cc1ccc(-n2c(CSc3nc(C)cc(C)n3)nnc2SCC(=O)NCc2ccco2)cc1	i	i	-6.6*	18	i	i
COc1cccc(C2=NOC(C(=O)NCc3ccccn3)C2)c1 (stereo not drawn)	i	i	i	60*	i	i
CCOc1cccc2cc(C(=O)NCc3ccc(OC)cc3)c(=N)oc12	i	i	i	33	i	i
Cc1ccc(NC(=O)CSc2n[nH]c(-c3cccnc3)n2)c(Br)c1	i	i	i	-4	i	i
CCOc1ccc(NC(=O)C(NC(=O)C2CCC(C)CC2)C(C)C)cc1 (stereo not drawn)	i	i	i	-5	i	-7*
CCC(C)c1ccc(OCCCCN2CCOCC2)cc1 (stereo not drawn)	i	i	i	13	i	i
CCCc1cc(SCC(=O)Nc2c(C)n(C)n(-c3ccccc3)c2=O)n2c(nc3ccccc32)c1C#N	i	i	i	100*	i	i
COCC(=O)N1CCCC(C(=O)c2ccc(-c3ccccc3)c(F)c2)C1 (stereo not drawn)	i	i	i	63*	i	i
COc1cccc(N2CCc3c(C)nc4ccc(Cl)cc4c32)c1	i	i	i	16	i	-7.5*
CC(=O)c1c(COC(=O)c2cccnc2)nc2ccccc2[n+]1[O-]	i	i	i	88*	i	i
CCCC(O)(CCN1CCCCC1)c1ccc(OCC)cc1 (stereo not drawn)	i	i	i	6	i	i
O=[N+]([O-])c1ccc(-c2ccc(/C=N/Nc3nc(NCc4ccccc4)nc(N4CCOCC4)n3)o2)cc1	i	13*	i	-26	i	i
CC(=O)Nc1nc2c(s1)C(=O)NCCC2	i	i	i	12	i	i
N#Cc1c2ccc(O)cc2n2ccccc12	i	i	i	20	46*	i
SMILES	RGS4 inh	MrgX1 allo act	MrgX1 antag	PHOSPHO1 block	MrgX1 agonist	RGS4 pot
COc1ccc(OC)c(NC(=O)COc2coc(CN3CCc4ccccc43)cc2=O)c1	i	i	i	.	i	i
COc1ccc(CNC(=O)COC(=O)CO/N=C(\C)c2ccc3c(c2)OCO3)cc1	i	i	i	.	i	i
CCCn1nnc(NC(=S)NC(=O)c2cccs2)n1	i	i	i	-18	i	i
COc1ccc(C(=O)N[C@H](C(=O)N2CCN(c3ccccc3F)CC2)C(C)C)cc1	i	i	i	27	i	i
CS(=O)(=O)Nc1nc2ccccc2[nH]1	i	i	i	47	i	i
CCOC(=O)CN(C(=O)CSc1nnc(COc2ccc(OC)cc2)n1C)c1ccccc1	i	i	i	74*	i	i
O=c1oc2ccc3ccccc3c2cc1-c1nnc(-c2ccccc2)o1	i	i	i	5	i	i
COc1cc(C(=O)CSc2nnc(-c3ccc(O)cc3)n2CC2CCCO2)ccc1NC(C)=O (stereo not drawn)	i	i	i	79*	i	i
Cc1c2cnn(CC(=O)NCCCN3CC(C)CC(C)C3)c(=O)c2c(C)n1Cc1ccccc1Cl (stereo not drawn)	i	i	-6.9*	51	i	i
CN(CC(=O)Nc1cccc(F)c1)C(=O)CCCN1C(=O)c2cccc3cccc(c23)C1=O	i	i	i	.	i	i
C/C(N)=C(/C#N)C(=O)COC(=O)c1cc2c(s1)CCCC2	i	i	i	9	i	i
COc1ccc(/C=N/N=C/c2ccc(OC)c(OC)c2)cc1OC	i	i	i	16	i	i
CCc1cc(CNC(=O)c2ccc(OC3CCN(C(C)=O)CC3)c(OC)c2)on1	i	i	i	67*	i	i
CCOc1ccc(N2C(=O)CNC2=S)cc1	i	i	i	34	i	i
Nc1nonc1C(=O)N/N=C\c1cc2c(cc1Cl)OCO2	i	i	i	-2	i	i
CCOC(=O)c1c(C)[nH]c(C(=O)N/N=C/c2ccc(OC)c(OC)c2)c1C	i	i	i	75*	i	i
COc1ccc(OC)c(/C=C2\SC(=S)N(N3CCOCC3)C2=O)c1	i	i	i	-6	i	i
FCCCOc1ccc(/C=N/OCc2ccc(Cl)cc2Cl)cc1	i	i	-5.5*	27	i	i
COCCN(C(=S)Nc1ccccc1C)C(C)c1cccs1 (stereo not drawn)	i	i	i	4	i	i
Cc1ccc2c(C(=O)CCl)c(C)[nH]c2c1	i	8.2*	i	-5	i	i
